For 14 molecules, Activity and IC50 results are on record in ChEMBL document CHEMBL1781998, “Synthesis and biological evaluation of boron peptide analogues of Belactosin C as proteasome inhibitors” (Bioorg Med Chem Lett, 2009).

The structures appear in SMILES notation. Where a SMILES comes first, the peptide text is derived from it. The star is where a group is joined. Cbz = O=C(OCc1ccccc1)*

Assay [1] deals with HeLa. The experiment in a line: Cell cycle arrest in human HeLa cells assessed as accumulation at G1 phase at 10 uM after 24 hrs by flow cytometry (reference value: 56.4 +/- 0.39%). Format: functional.
Assay [2] has as its system HeLa. As to the kind of experiment: Cell cycle arrest in human HeLa cells assessed as accumulation at S phase at 1 uM after 24 hrs by flow cytometry (reference value: 30 +/- 0.46%). Format: functional. (In general: Flow cytometry measures light scatter and fluorescence of single cells or particles in a stream.)
For assay [3], the system named is HeLa. As to the kind of experiment: Induction of apoptosis in human HeLa cells at 10 uM incubated for 12 hrs using annexin V-FITC and propidiun iodide staining based flow cytometry (reference value: 2.6 +/- 0.14%). Type of assay: functional. The procedure, abridged:
(§1)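 HeLa cells treated for 12 h, then stained with annexin V-FITC and propidium iodide; apoptosis measured by flow cytometry. Values are mean ± sd of triplicate samples.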

The subject of assay [4] is HeLa. As to the kind of experiment: Growth inhibition of human HeLa cells after 72 hrs by MTT assay. Format: functional, cell-based. The essentials: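 HeLa cells incubated for 72 h with a range of compound concentrations; viability read by MTT assay and used to derive IC50.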
In general terms: Formazan colour is commonly taken as a measure of viable cells.

Assay [5] can be described thus: Inhibition of caspase-like activity of human erythrocyte 20S proteasome using Z-LLE-AMC substrate incubated at 37 degC for 1 hr by fluorometric assay. The essentials:
(§2)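 Compound combined with 75 µM fluorogenic substrate in 20 mM Tris pH 8.0, 0.5 mM EDTA, 0.035% SDS. Reaction started with 50 ng of purified human erythrocyte 20S proteasome and run 1 h at 37 °C. Stopped with 20 mM Tris pH 8.9, 0.5% SDS; released AMC read at 365 nm excitation / 460 nm emission.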

Assay [6] deals with HeLa. The experiment in a line: Induction of apoptosis in human HeLa cells at 1 uM incubated for 12 hrs using annexin V-FITC and propidiun iodide staining based flow cytometry (reference value: 2.6 +/- 0.14%). Type of assay: functional. The essentials: as §1
The nature of assay [7]: Inhibition of chymotrypsin-like activity of human erythrocyte 20S proteasome using Suc-LLVY-AMC substrate incubated at 37 degC for 1 hr by fluorometric assay. The procedure, abridged: as §2
The test system of assay [8] is HeLa. The experiment in a line: Cell cycle arrest in human HeLa cells assessed as accumulation at G2/M phase at 10 uM after 24 hrs by flow cytometry (reference value: 13.7 +/- 0.87%). Format: functional.
The subject of assay [9] is HeLa. As to the kind of experiment: Cell cycle arrest in human HeLa cells assessed as accumulation at S phase at 10 uM after 24 hrs by flow cytometry (reference value: 30 +/- 0.46%). Type of assay: functional.
In assay [10] the test system is HeLa. The experiment in a line: Cell cycle arrest in human HeLa cells assessed as accumulation at G1 phase at 1 uM after 24 hrs by flow cytometry (reference value: 56.4 +/- 0.39%). Type of assay: functional.
A short description of assay [11]: Inhibition of trypsin-like activity of human erythrocyte 20S proteasome using Boc-LLR-AMC substrate incubated at 37 degC for 1 hr by fluorometric assay. The following applies: in the assay text read “Boc-LRR-AMC” for “Boc-LLR-AMC”. The essentials: as §2
Assay [12] deals with HeLa. As to the kind of experiment: Cell cycle arrest in human HeLa cells assessed as accumulation at G2/M phase at 1 uM after 24 hrs by flow cytometry (reference value: 13.7 +/- 0.87%). Type of assay: functional.
The subject of assay [13] is HeLa. As to the kind of experiment: Cell cycle arrest in human HeLa cells assessed as accumulation at G1 phase at 0.1 uM after 24 hrs by flow cytometry (reference value: 56.4 +/- 0.39%). Type of assay: functional.
Assay [14] concerns HeLa. As to the kind of experiment: Cell cycle arrest in human HeLa cells assessed as accumulation at S phase at 0.1 uM after 24 hrs by flow cytometry (reference value: 30 +/- 0.46%). Format: functional.
For assay [15], the system named is HeLa. The experiment in a line: Induction of apoptosis in human HeLa cells at 0.1 uM incubated for 12 hrs using annexin V-FITC and propidiun iodide staining based flow cytometry (reference value: 2.6 +/- 0.14%). Type of assay: functional. The procedure, abridged:
as §1

Assay [16] relates to HeLa. As to the kind of experiment: Cell cycle arrest in human HeLa cells assessed as accumulation at G2/M phase at 0.1 uM after 24 hrs by flow cytometry (reference value: 13.7 +/- 0.87%). Type of assay: functional.
Assay [17] is described as follows: Antiproliferative activity against human HeLaS3 cells after 72 hrs. Type of assay: functional, cell-based. The settings on record: HeLa S3, 72 h. The essentials: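 HeLa cells were exposed to a range of compound concentrations for 72 h, and viability was then read by MTT assay. IC50 values are growth inhibition, reported as mean ± sd of triplicate samples.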

Regarding `CC(C)C[C@H](NC(=O)CC[C@H](NC(=O)CNC(=O)OC(C)(C)C)C(=O)NCc1ccc2ccccc2c1)B(O)O`, the Activity in [1] was 23%; in [2], 16.4%; in assay [3] it was 15.2%; in assay [6], 12.9%; in assay [8] it was 62.6%; in [9], 14.4%. The Activity worked out at 57.7% in [10] and 26% in assay [12]. Further, the IC50 in assay [4] was 0.35 µM; in assay [5], 8.54 µM; in assay [7], 0.28 µM; in assay [11], over 10 µM.

Regarding `CC(C)C[C@H](NC(=O)CC[C@H](NC(=O)[C@H](Cc1ccccc1)NC(=O)OC(C)(C)C)C(=O)NCc1ccc2ccccc2c1)B(O)O`, the half-maximal inhibitory concentration (IC50) is 0.66 µM in [4], over 10 µM in assay [5], 1.47 µM in [7] and over 10 µM in assay [11].

For `CC(C)C[C@H](NC(=O)CC[C@H](NC(=O)OC(C)(C)C)C(=O)NCc1ccc2ccccc2c1)B(O)O`, the IC50 in assay [4], in assay [5], in assay [7] and in assay [11] was over 10 µM in each case.

For the molecule `CC(C)C[C@H](NC(=O)[C@H](Cc1ccccc1)NC(=O)c1cnccn1)B(O)O` [BORTEZOMIB], the Activity in assay [13] amounted to 14.6%; in assay [14], 15.9%; in assay [15], 14.5%; in assay [16], 69.6%. In addition, the concentration for half-maximal inhibition (IC50) in assay [4] is 0.02 µM; in assay [5], 0.68 µM; in [7], 0.02 µM; in [11], over 10 µM.

For `CC(C)C[C@H](NC(=O)CCC[C@H](NC(=O)[C@H](C)NC(=O)OC(C)(C)C)C(=O)NCc1ccc2ccccc2c1)B(O)O`, the IC50 is over 10 µM in [4], over 10 µM in assay [5], 4.28 µM in assay [7] and over 10 µM in [11].

Consider `CC(C)C[C@H](NC(=O)CC[C@H](NC(=O)[C@H](CC(C)C)NC(=O)OC(C)(C)C)C(=O)NCc1ccc2ccccc2c1)B(O)O`, for which the IC50 in assay [4] was 0.79 µM; in assay [5], over 10 µM; in assay [7], 1.5 µM; in [11], over 10 µM.

As for `CC(C)C[C@@H](C=O)NC(=O)[C@H](CC(C)C)NC(=O)[C@H](CC(C)C)NC(=O)OCc1ccccc1` [MG-132] (Cbz-Leu-Leu-Leu-aldehyde), the half-inhibitory concentration (IC50) is 7.23 µM in assay [5], 0.07 µM in [7] and over 10 µM in assay [11].

The molecule `CC[C@H](C)[C@@H]1C(=O)O[C@H]1C(=O)NCCC[C@H](NC(=O)[C@H](C)N)C(=O)O` [BELACTOSIN C] gave an IC50 in [17] of 200 µM.

Regarding `CC(C)C[C@H](NC(=O)CC[C@H](NC(=O)CNC(=O)OC(C)(C)C)C(=O)NCc1ccccc1)B(O)O`, the Activity in assay [1] came out at 43.2%; in assay [2], 30.7%; in assay [3], 11.7%; in assay [6], 7.6%; in assay [8], 26%; in assay [9], 30.7%. Further, the Activity in assay [10] amounted to 56.2%; in assay [12], 13.1%. For the same molecule, the IC50 was 5.11 µM in [4], over 10 µM in [5], 0.54 µM in [7] and over 10 µM in assay [11].

`CC(C)C[C@H](NC(=O)CC[C@H](NC(=O)[C@H](C)NC(=O)OC(C)(C)C)C(=O)NCc1ccc2ccccc2c1)B(O)O`: the IC50 in [4] was 2.35 µM; in assay [5], 9.84 µM; in [7] it was 0.84 µM; in assay [11], over 10 µM.

`CC(C)C[C@H](NC(=O)CCC[C@H](NC(=O)CNC(=O)OC(C)(C)C)C(=O)NCc1ccc2ccccc2c1)B(O)O`: the IC50 was over 10 µM in [4], over 10 µM in assay [5], 2.74 µM in assay [7] and over 10 µM in assay [11].

With `CC(C)C[C@H](NC(=O)C[C@H](NC(=O)OC(C)(C)C)C(=O)NCc1ccc2ccccc2c1)B(O)O`, the IC50 in assay [4] is over 10 µM; in [5], over 10 µM; in [7], 4.51 µM; in [11], over 10 µM.

For `CC(C)C[C@H](NC(=O)CCC[C@H](NC(=O)OC(C)(C)C)C(=O)NCc1ccc2ccccc2c1)B(O)O`, the IC50 in assay [4] was over 10 µM; in assay [5], over 10 µM; in [7], 4.12 µM; in assay [11], over 10 µM.

As for `CC[C@H](C)[C@@H]1C(=O)O[C@H]1C(=O)N[C@H]1C[C@H]1C[C@H](NC(=O)[C@H](C)N)C(=O)O` [BELACTOSIN A], in [17], half-maximal inhibition (IC50) required 51 µM.

Broadly, the IC50 is the midpoint of a concentration-inhibition curve. Lower therefore signals inhibition by little substance.
